Efflux pump mplx: blocks antifungal efflux pumps in multiplex yeast assay | AID 485275 | S. cerevisiae Candida pump triplex, Nile Red efflux | actives 0.44% (n = 330,000) | inhibition, % at 10 µM;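 active means plate passing quality check with inhibition over a set limit, or well fluorescence over plate mean plus 4 SD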;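 further: Nile Red retained in pooled yeast measured as flow cytometry median fluorescence; 0% = buffer negative control and 100% = Enniatin B positive control; higher means more Nile Red kept so more efflux inhibition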
CSC inhib: blocks cancer stem cells; cancer stem cell-like cells viability, luminescence; inhibition, % at 7.5 µM; actives 1.1% (n = 300,000); in the data active means inhibition above about 75%; tested in HMLE shEcad cells
SUMO Mot1 rescue: inhibitors of SUMOylation pathway: yeast Mot1-301 growth rescue; S. cerevisiae Mot1-301 growth rescue, ATP luminescence, 38.5C; percent above DMSO median, 100 means doubled; growth rescue, % at 18.8 µM; actives 1% (n = 320,000);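 active means every valid replicate shows activation above 250% relative to neutral control wells; inactive means the rest, any valid replicate at or below 250%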;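 further: OY570 slx delta 5 strain wells were the positive control but not used for scaling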
T cruzi repl: blocks replication of Trypanosoma cruzi; T. cruzi beta-gal in NIH3T3, luminescence, 90 h; inhibition, % (concentration not given with the values); actives 1.4% (n = 300,000); AID 1885;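 active means mean inhibition across valid replicates above about 55%, limit read from the data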;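 further: signal also drops with host cell toxicity which is not excluded here; 0% = plate median of DMSO wells and 100% = zero luminescence signal; higher percent means less beta-gal luminescence so fewer parasites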
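assay system = mouse NIH/3T3 fibroblasts infected with β-gal-expressing T. cruzi Tulahuen C4 | input = 5,000 NIH/3T3 host cells per well | buffer or medium = DMEM plus 2% FBS | timing = 3 h host attachment, then at least 90 h co-culture | measured by = GalScreen luminescence, 60 min | evaluation = luminescence reflecting intracellular parasite burden, expressed as percent inhibition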
Beta apoptosis: blocks beta cell apoptosis; INS-1E cytokine-induced death, ATP luminescence, 48 h; percent of positive-control rescue, neutral wells zero; protection from apoptosis, % (test concentration not listed); actives 0.8% (n = 300,000);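 active means Every replicate reaches about 75%, or at least half do and their mean reaches it too, limit read from the data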;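 further: 0% = cytokine-treated negative control wells and 100% = positive control rescue; higher means more ATP so stronger rescue from cytokine killing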
WT yeast gro inh: growth inhibition of WT yeast, mitochondrial fusion screen; actives 2.1% (n = 190,000); inhibition, % at 10 µM; mitochondrial fusion phenotypic screen, WT strain; AID 1362; in the data active means inhibition above about 58%; tested in S. cerevisiae
Starred values were filed as active, the others as inactive; i = inactive; u = inconclusive; x = not tested or not shown. Most compounds without a hit are left out; they make up all but 4.8% or so of the library.

SMILES | Efflux pump mplx | CSC inhib | SUMO Mot1 rescue | T cruzi repl | Beta apoptosis | WT yeast gro inh
O=C(NCCc1ccc(Cl)cc1)Nc1cccc(Cl)c1 | 0 | -13 | -22 | 31 | -5 | 61*
CCOCC(=O)Nc1nc2ccc(C)cc2s1 | 0 | -6 | 8 | 3 | 0 | 0
CCn1nnc(NC(=O)c2cccc(-c3cc4ccccc4oc3=O)c2)n1 | 0 | 1 | -7 | 6 | -1 | 41
C#CC(=O)N(c1cccc(OC)c1)C(C(=O)NC1CCCC1)c1cccs1 (configuration not stated) | 0 | 6 | 331* | 51 | 94* | 0
O=C(CCNS(=O)(=O)c1cccc(C(F)(F)F)c1)NCc1ccco1 | 0 | -4 | 2 | x | 3 | x
C=CCN=c1scc(-c2ccccc2)n1/N=C/c1ccccn1 | 0 | 40 | -1 | -26 | 24 | 75*
CCOC(=O)c1cc(-c2ccc(OC)cc2)n(CCC(=O)NC2CCN(Cc3ccccc3)CC2)c1C | 0 | -5 | 28 | 45 | 6 | -2
Cc1cc(N2CCC(C)CC2)nc(NCc2ccccc2)n1 | 0 | 37 | -2 | 52 | 101* | 63
Cc1ccc(C(C)C)c(OCc2ccc(C(=O)N/N=C/c3ccc(O)cc3O)cc2)c1 | 0 | 101* | -21 | 33 | 116* | 61*
O=C(CN1CC[n+]2c(-c3cccs3)csc21)c1ccc(Br)cc1 | 0 | -16 | 210 | 60* | 9 | -1
Cc1ccnc(NC(=O)Cc2ccc(F)cc2)n1 | 0 | -4 | -14 | -4 | -1 | x
O=C(Nc1nc(-c2ccccn2)cs1)c1ccc(F)c(S(=O)(=O)N2CCOCC2)c1 | 0 | x | -10 | x | 89* | x
CNC(=O)c1cc(Oc2ccc(NC(=O)Nc3ccc(Cl)c(C(F)(F)F)c3)cc2)ccn1 | 0 | 124* | -8 | x | x | x
CCC1CCCCN1S(=O)(=O)c1ccc(NC(=O)c2ccncc2)cc1 (configuration not stated) | 0 | 0 | 140 | -20 | x | x
O=C(Nc1nncs1)C1CC(=O)N(CCc2ccc(F)cc2)C1 (configuration not stated) | 0 | 11 | -15 | -22 | -6 | x
CCOc1cccc(-c2cc(-c3n[nH]c(=S)n3CC)c3ccccc3n2)c1 | 0 | -10 | -2 | 22 | 15 | 67*
CC1CCCC(NC(=O)CNC(=S)N(Cc2ccccc2)Cc2cccs2)C1C (configuration not stated) | 0 | 53 | -9 | 53 | 10 | 65*
COc1ccc(Nc2nnc(SCC(=O)c3cc(C)n(CC4CCCO4)c3C)s2)cc1 (configuration not stated) | 0 | 10 | 5 | x | -6 | -1
COc1ccc(NC(=O)N(C)C[C@H]2Oc3c(NC(=O)Nc4ccccc4)cccc3C(=O)N([C@H](C)CO)C[C@@H]2C)cc1 | 0 | -11 | 0 | x | -2 | x
COc1ccccc1OCC(=O)N(Cc1nc(-c2ccccc2)no1)C1CCCCC1 | 0 | x | -10 | x | 7 | 61*
C/C(N)=C(/C#N)C(=O)CSc1nc(-c2ccccc2)c(-c2ccccc2)o1 | 0 | 16 | 4 | 59* | x | x
COc1ccc(OC)c(-n2c(=S)[nH]c3c(sc(=S)n3-c3ccccc3)c2=O)c1 | 0 | -10 | 12 | -1 | 2 | 4
O=C(CCCN1CCN(c2ccccn2)CC1)c1ccc(F)cc1 | 0 | 19 | 351* | x | x | x
c1ccc2c(c1)OCC(CNc1ncnc3sccc13)O2 (configuration not stated) | 0 | 8 | -5 | -72 | 107* | -7
Clc1ccc(Nc2ncnc3ccc(Br)cc23)cc1 | 0 | u | i | 4 | 20 | 61*
SMILES | Efflux pump mplx | CSC inhib | SUMO Mot1 rescue | T cruzi repl | Beta apoptosis | WT yeast gro inh
Cc1ccc(Nc2nc(N)c([N+](=O)[O-])c(N3CCCC(C)C3)n2)cc1C (configuration not stated) | 0 | 40 | -14 | 9 | 33 | 96*
Cc1cc(C)cc(NC(=O)Nc2ccc(-n3ccc(C(F)(F)F)n3)cc2)c1 | 0 | 104* | -9 | 9 | 30 | x
CCNc1sc(C(=O)OCC)c(N)c1C#N | 0 | -9 | 13 | -6 | 2 | -7
CCn1cc(CN2CCCC(CNC(=O)COc3ccccc3OC)C2)c(C)n1 (configuration not stated) | 0 | -7 | 11 | 39 | 5 | x
CC(OC(=O)Cn1[nH]c(=O)c2ccccc2c1=O)C(=O)NC1(C#N)CCCCC1 (configuration not stated) | 0 | -14 | -21 | -2 | 4 | x
COc1ccc(CN2CCN(C(=O)C3CCC(CNS(=O)(=O)c4ccccc4)CC3)CC2)c(OC)c1OC (configuration not stated) | 0 | -3 | 299 | 58* | 10 | 4
CCC(=O)Nc1ccc(N2CCN(Cc3ccccc3)CC2)cc1 | 0 | 9 | 24 | -22 | 12 | 3
CCS(=O)(=O)c1ncc(Cl)c(C(=O)Nc2ccc(C)cc2)n1 | 0 | 119* | 16 | 79* | -31 | x
O=C1CCCc2[nH]c3cccc(/C(=C/c4ccccc4)c4ccccc4)c3c21 | 0 | 31 | -19 | 27 | 2 | x
CC(C)CC(c1nnnn1Cc1ccco1)N1CCN(c2cccc(Cl)c2)CC1 (configuration not stated) | 0 | 110* | 14 | 32 | 19 | 33
CCCCn1c(N)c(N(CC(C)C)C(=O)CN2C(=O)C3CCCCC3C2=O)c(=O)[nH]c1=O (configuration not stated) | 0 | -5 | -8 | 21 | 2 | x
CC(=O)c1cccc(NC(=O)c2cc(-c3ccncc3)nc3ccccc23)c1 | 1 | 3 | 122 | x | 5 | x
Cc1ccccc1Nc1cc(C)c2c(O)cccc2n1 | 0 | 26 | -2 | 19 | 27 | 58*
Cc1cc(C)n2nc(C(=O)OCC(=O)NCc3ccccc3)nc2n1 | 0 | x | 6 | x | -2 | x
O=c1c(-c2ccc(F)cc2)[n+]([O-])c2ccccc2n1OCc1ccccn1 | 0 | -1 | 112 | -13 | -6 | 16
O=C(Nc1ccc(N2CCN(C(=O)c3ccco3)CC2)c(Cl)c1)c1cc2ccccc2o1 | 0 | -7 | -11 | 55* | 47 | 22
Cc1cc2ncn(/N=C/c3ccc([N+](=O)[O-])s3)c2cc1C | 0 | 19 | 27 | 38 | 50 | 86
COc1ccc(CN(C)C2c3ccccc3-c3ccccc32)cc1 | 0 | x | -21 | -24 | x | 69*
CCc1ccc(-c2cc(C(F)(F)F)n3nc(C(=O)Nc4cnn(Cc5ccc(C)cc5)c4)cc3n2)s1 | 0 | 48 | 3 | 7 | 76* | 3
CN1CCN(c2nc(NCCOC34CC5CC(CC(C5)C3)C4)nc(OCC(F)(F)F)n2)CC1 | 0 | 3 | -10 | 52 | 7 | 83*
CCOc1ccc2nc(NC3=NC(c4ccc(OC)cc4)CC(=O)N3)nc(C)c2c1 (configuration not stated) | 0 | 76* | 4 | 51 | 46 | 14

Screening results as filed in PubChem.
